Sampled rows, rich in hits. Any-hit rate of the full collection: about 8.7%.
Ecoli WT expand: growth inhibitors of E. coli BW25113 wild type. OD600 absorbance. growth inhibition, % at 100 µM. 0.15% of 98,000 active. AID 710;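 active = growth inhibition above about 50% at one test dose, limit read from the data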;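 note: growth measured after 20 h incubation at 37 °C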
Cav32 inh: blocks human Cav3.2 T-type calcium channel; Cav3.2-expressing cells, Fluo-4 calcium fluorescence FDSS; stronger effect = lower value; B-score at 10 µM; 4% of 100,000 active;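 active = single-dose well whose peak fluorescence ratio is a statistical outlier from its plate by either plate-standardised score or position-corrected B-score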
Ecoli tolC: growth inhibitors of E. coli BW25113 tolC mutant; 2.2% of 65,000 active; OD615; growth inhibition, % at 10 µM (by protocol);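 active = growth inhibition at or above a cutoff equal to the mean over every tested compound plus 3 SD, cut at about 60% in these data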;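 note: growth measured after 20 h incubation at 37 °C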
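Signal: optical density read at 615 nm; Assay system: E. coli ΔtolC::kan strain BW25113; Times: 20 h incubation with compound, 37 °C; Dosing: 10 µM final, single dose.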
Pyk2 oligo antag: antagonists of human Pyk2 oligomerization. Q14289. Q293 cells, Pyk2 FERM NanoBiT luminescence; stronger effect = lower value. z-score (the deposit names both 25 µM and 10 µM). 0.83% of 99,000 active;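 active = Z-score of -3 or lower, scaled per plate to the spread of control and sample wells; inactive = z-score above -3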;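 note: negative z-score means lost luminescence so less FERM oligomerization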
Target sequence (Q14289 whole entry, looked up): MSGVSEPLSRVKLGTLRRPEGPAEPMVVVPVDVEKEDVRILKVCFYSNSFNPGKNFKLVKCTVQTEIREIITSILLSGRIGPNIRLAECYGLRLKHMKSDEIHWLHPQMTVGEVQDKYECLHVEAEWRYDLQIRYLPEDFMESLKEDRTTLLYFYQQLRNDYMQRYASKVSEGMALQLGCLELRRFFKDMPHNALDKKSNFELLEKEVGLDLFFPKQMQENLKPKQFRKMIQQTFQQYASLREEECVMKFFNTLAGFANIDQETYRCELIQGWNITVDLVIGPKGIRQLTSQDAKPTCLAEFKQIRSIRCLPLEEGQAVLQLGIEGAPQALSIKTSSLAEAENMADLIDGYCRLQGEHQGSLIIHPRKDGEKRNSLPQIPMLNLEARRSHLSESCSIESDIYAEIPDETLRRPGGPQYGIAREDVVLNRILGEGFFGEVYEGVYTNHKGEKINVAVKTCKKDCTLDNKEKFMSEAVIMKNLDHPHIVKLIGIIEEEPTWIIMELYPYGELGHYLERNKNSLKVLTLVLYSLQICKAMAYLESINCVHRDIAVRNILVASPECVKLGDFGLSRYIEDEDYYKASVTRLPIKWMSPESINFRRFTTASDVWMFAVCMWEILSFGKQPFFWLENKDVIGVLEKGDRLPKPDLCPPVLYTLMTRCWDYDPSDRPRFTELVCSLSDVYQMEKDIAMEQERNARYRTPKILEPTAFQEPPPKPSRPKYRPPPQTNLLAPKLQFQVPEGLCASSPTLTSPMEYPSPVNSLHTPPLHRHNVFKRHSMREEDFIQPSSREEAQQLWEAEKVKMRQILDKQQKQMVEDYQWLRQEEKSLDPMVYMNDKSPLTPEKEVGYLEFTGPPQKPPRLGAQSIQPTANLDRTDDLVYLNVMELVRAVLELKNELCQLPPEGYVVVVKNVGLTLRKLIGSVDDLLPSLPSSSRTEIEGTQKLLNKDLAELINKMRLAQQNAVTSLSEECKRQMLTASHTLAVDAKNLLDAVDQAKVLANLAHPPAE
PostGolgi ctrl: growth of the yeast control strain, post-Golgi counter-screen | efflux-deficient yeast background strain, growth absorbance A615, 16 h | inhibition, % at 10 µM | 5% of 98,000 active | AID 738
PostGolgi yeast: growth inhibition of a yeast mutant, post-Golgi transport screen. post-Golgi transport phenotypic cell assay. inhibition, % at 10 µM. 0.9% of 98,000 active. AID 739;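 note: yeast cells grown in 1536-well plates; yeast grown about 18 h at 30C before absorbance read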
Of the large screens only hits and unclear results are named; the others gave an inactive call. Cut-off read from the data, not from the text of the source, unless noted: active = inhibition above about 30%; inactive = the rest.

COc1ccc([N+](=O)[O-])cc1COc1cc(C)cc2oc(=O)cc(-c3ccccc3)c12	Cav32 inh -8.7 (no result: Ecoli tolC)
CCO[C@@H]1OC(C(=O)N2CCN(Cc3ccccc3)CC2)=C[C@H](c2csc3ccccc23)[C@H]1CCCO	none (no result: Ecoli WT expand, Ecoli tolC, Pyk2 oligo antag, PostGolgi ctrl, PostGolgi yeast)
C/C(=N\Nc1ccc([N+](=O)[O-])cc1)c1cccc(N)c1	PostGolgi yeast 31 (no result: Ecoli tolC)
CC(C)N(C(=O)CSc1nc2ccccc2n1Cc1ccccc1F)C(C)C	Cav32 inh -9 (no result: Ecoli WT expand, Ecoli tolC, PostGolgi ctrl, PostGolgi yeast)
COc1ccc(C(=O)/C(=C/c2cccs2)c2nc3ccccc3o2)cc1	PostGolgi ctrl 37.5 (no result: Ecoli tolC)
Cc1cccc2cc(CN(CC3CCCO3)C(c3nnnn3Cc3ccco3)C(C)C)c(=O)[nH]c12 (configuration not stated)	none (no result: Cav32 inh)
Cc1ccc(NC(=O)Cn2c(/C=C/c3ccccc3)nc3ccccc32)cc1C	Pyk2 oligo antag -3.84 (no result: Cav32 inh, Ecoli tolC)
CCOc1ccc(NC(=O)CC2C(=O)N(C)C(=S)N2Cc2ccc3c(c2)OCO3)cc1 (configuration not stated)	none (no result: Ecoli WT expand, Ecoli tolC, PostGolgi ctrl, PostGolgi yeast)
Cn1nnc2cc(C(=O)NC3CCCCC3)ccc21	none
CCCC(=O)c1c[nH]c(C(=O)NCCc2ccccn2)c1	none (no result: Ecoli tolC)
CCn1nc(C(=O)OC(C(=O)c2c[nH]c3ccccc23)c2ccccc2)c2ccccc2c1=O (configuration not stated)	none (no result: Ecoli tolC)
COc1cc(OC)cc(-n2nnnc2SCC(=O)N2CCCc3ccccc32)c1	Ecoli tolC 84
CCCCCCN1C=CC(=C/C=C(\C#N)C(=O)OCC)C=C1	Cav32 inh -3.3 (no result: Ecoli tolC)
N#Cc1c(NC(=O)CSc2nnc(-c3ccccc3)o2)sc2c1CCCC2	none (no result: Ecoli tolC)
O=C(CSc1nnnn1C1CCCCC1)NCCc1ccccc1	none
O=C(c1cc2ccccc2o1)N1CCN(c2ccccc2Cl)CC1	Ecoli tolC 100.0, PostGolgi ctrl 39.9
COc1ccc(C2=Nc3ccccc3OC2)cc1	none (no result: Ecoli tolC)
O=C(Nc1cnc2ccccc2c1)C1COc2ccccc2O1 (configuration not stated)	Cav32 inh -12
Clc1c(CSc2nc3ccccc3o2)nc2ccccn12	none (no result: Cav32 inh)
CCOc1cc(C2C(C(=O)N3CCCCC3)=C(C)NC3=C2C(=O)CCC3)cc(Br)c1O (configuration not stated)	none
Cc1ccc(N2C(=O)[C@@H]3Cc4ccccc4CN3C2=O)cc1	PostGolgi ctrl 36
COC(=O)C(NC(=O)c1ccccc1Cl)(Nc1ncc(S(=O)(=O)c2ccc([N+](=O)[O-])cc2)s1)C(F)(F)F (configuration not stated)	Cav32 inh -8.6 (no result: Ecoli tolC)
COCn1c(-c2ccc(OC)c(OC)c2)nc2ccccc21	none
CCc1nc2ccccc2n1Cc1cc(=O)n2cc(C)ccc2n1	none
Cc1noc(C)c1C(=O)Nc1sc(C)c(-c2ccccc2)c1C#N	Ecoli tolC 97.3
Cc1ccccc1Nc1nc(N)nc(COC(=O)CCS(=O)(=O)c2ccccc2)n1	none
CCC(C)(C)n1nnnc1CN(Cc1ccco1)Cc1cc2cc3c(cc2[nH]c1=O)OCO3	none
Cc1nn(-c2ccc(F)cc2)c(C)c1NS(=O)(=O)c1ccc(Cl)cc1	none
CC(=O)Nc1ccc(S(=O)(=O)N2CCC(NC(=O)c3ccco3)CC2)cc1	none
CCc1nnc2sc(-c3cc(-c4ccccc4)nc4ccccc34)nn12	PostGolgi ctrl 34
Cc1cccc(CN(C)CCc2ccccn2)c1	none
CCN(CC)S(=O)(=O)c1cccc(C(=O)NCCc2ccccc2)c1	none (no result: Ecoli WT expand, Ecoli tolC, PostGolgi ctrl, PostGolgi yeast)
COc1ccc(Cl)cc1NC(=O)CSc1nc(N2CCCCC2)nc(N2CCCCC2)n1	none
Cc1oc2c(CN3CCCC3)c(O)ccc2c(=O)c1-c1ccc(Br)cc1	Ecoli tolC 76.8
CC1(C)C(=O)Nc2ccccc2N1C(=O)COC(=O)C1CCCCC1	Cav32 inh -5.59 (no result: Ecoli tolC)
O=C1c2[nH]nc(-c3ccccc3O)c2C(c2cccc(Cl)c2)N1CC1CCCO1 (configuration not stated)	Ecoli tolC 88 (no result: Cav32 inh)
COC(=O)CNC(=O)CN1C(=O)N(c2cccc(Cl)c2)C(N(O)C(=O)Nc2cccc(Cl)c2)C1(C)C (configuration not stated)	Cav32 inh -4.7 (no result: Ecoli tolC)
CCC(C)[C@@H](NC(=O)OC(C)(C)C)c1nnc(S(=O)(=O)Cc2cccc(C)c2)o1 (some centres not stated)	PostGolgi ctrl 52
CCC(C)NC(=O)CSc1ncccc1C(=O)O (configuration not stated)	none (no result: Ecoli tolC)
CCN(CC)c1ncn(Cc2c(Cl)cccc2Cl)c2ncnc1-2	PostGolgi ctrl 34 (no result: Ecoli tolC)
Cn1c(/C=N/c2nc3ccccc3[nH]2)nc2ccccc21	none
Cc1csc(SCC(=O)c2cc(C)n(Cc3cccs3)c2C)n1	Cav32 inh -4
CC(C)NC(=O)c1ccc2c(c1)nnn2C	PostGolgi ctrl 45
Cc1ccc(NC(C#N)c2ccccc2OCc2ccccc2)cc1 (configuration not stated)	none (no result: Cav32 inh, Ecoli tolC)
CCC(=O)NCCn1ccc2ccccc21	none (no result: Ecoli tolC, Pyk2 oligo antag)
O=C(c1cnccn1)N(Cc1cccs1)C1(C(=O)NC2CCCC2)CCCCC1	none (no result: Ecoli WT expand, Cav32 inh, Ecoli tolC, PostGolgi ctrl, PostGolgi yeast)
C=CCc1ccccc1OCC(O)CN1CCN(Cc2ccc3c(c2)OCO3)CC1 (configuration not stated)	PostGolgi ctrl 45.1, PostGolgi yeast 99.1
O=[N+]([O-])c1ccc(N2CCCCCC2)c([N+](=O)[O-])c1	Cav32 inh -4.7 (no result: Ecoli tolC)
Clc1ccc(Cn2cc(/C=N/n3cnnc3)c3ccccc32)cc1	PostGolgi ctrl 42
CCN(CC)c1cnn(C/C(=N\OC)c2ccc(Cl)cc2)c(=O)c1Br	Cav32 inh -5.1 (no result: Ecoli tolC)
CC(C)(C)n1nnnc1C(c1ccc(Cl)cc1)N(Cc1cccnc1)Cc1ccco1 (configuration not stated)	Cav32 inh -9.5 (no result: Ecoli WT expand, Ecoli tolC, PostGolgi ctrl, PostGolgi yeast)
CCOc1ccc(-c2nc(N)ncc2-c2ccccc2)c(O)c1	PostGolgi ctrl 50
CCCc1nc(SCc2ccccn2)c2c(=O)n(C)c(=O)n(C)c2n1	none (no result: Pyk2 oligo antag)
O=C1CCN(S(=O)(=O)c2ccccc2)CCN1CCOCc1ccc(Cl)cc1	none (no result: Ecoli WT expand, Ecoli tolC, Pyk2 oligo antag, PostGolgi ctrl, PostGolgi yeast)
CCN(CC)S(=O)(=O)c1ccc(C(=O)Nc2ncn(Cc3ccccc3)n2)cc1	none
CC(C)c1nc(-c2c(N)n(C)c(=O)n(C)c2=O)sc1C(=O)C(C)(C)C	none
O=C(Nc1cc(C(F)(F)F)ccc1-n1cncn1)c1ccc(-c2ccccc2)cc1	PostGolgi yeast 76.3 (no result: Ecoli tolC)
Cc1cc(C(=O)CSc2nc3ccccc3[nH]2)c(C)n1Cc1ccco1	none (no result: Ecoli WT expand, Cav32 inh, Ecoli tolC, PostGolgi ctrl, PostGolgi yeast)
Cc1[nH]c2ccccc2c1[C@H]1[C@@H](CC#N)C1(C)C	none (no result: Ecoli tolC)
CC(C)N(C(=O)CSc1nc2ccccc2n1Cc1ccccc1)C(C)C	none (no result: Ecoli WT expand, Ecoli tolC, PostGolgi ctrl, PostGolgi yeast)

Source: PubChem BioAssay
